According to ChEMBL document CHEMBL4342524, “Discovery of M-808 as a Highly Potent, Covalent, Small-Molecule Inhibitor of the Menin-MLL Interaction with Strong In Vivo Antitumor Activity” (J Med Chem, 2020):
Calls of active or inactive are those of the source. The rule behind the calls is not given here.

Assays:
MV4-11 [1] = assay: Growth inhibition of human MV4-11 cells after 7 days by WST-8 assay; format: functional, cell-based; conditions: MV4-11, 168 h
Outline: (§1)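 Cells cultured in IMDM or RPMI 1640 with 10% FBS at 37 °C, 5% CO2. Growth read by WST-8 at 450 nm after at least 1 h with reagent. Signals normalized to untreated cells and IC50 fitted by nonlinear regression; mean and SD from three independent experiments.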

MOLM-13 = assay: Growth inhibition of human MOLM13 cells after 7 days by WST-8 assay; format: functional, cell-based; conditions: MOLM-13, 168 h; outline: as §1
Menin (Homo sapiens) [2] = target: T1, Menin (Homo sapiens) (UniProt O00255); assay: Covalent binding affinity to human menin assessed as protein-compound complex formation at protein to compound ratio of 1:1.2 measured after overnight incubation by LC-MS analysis relative to control
T1 sequence (whole entry): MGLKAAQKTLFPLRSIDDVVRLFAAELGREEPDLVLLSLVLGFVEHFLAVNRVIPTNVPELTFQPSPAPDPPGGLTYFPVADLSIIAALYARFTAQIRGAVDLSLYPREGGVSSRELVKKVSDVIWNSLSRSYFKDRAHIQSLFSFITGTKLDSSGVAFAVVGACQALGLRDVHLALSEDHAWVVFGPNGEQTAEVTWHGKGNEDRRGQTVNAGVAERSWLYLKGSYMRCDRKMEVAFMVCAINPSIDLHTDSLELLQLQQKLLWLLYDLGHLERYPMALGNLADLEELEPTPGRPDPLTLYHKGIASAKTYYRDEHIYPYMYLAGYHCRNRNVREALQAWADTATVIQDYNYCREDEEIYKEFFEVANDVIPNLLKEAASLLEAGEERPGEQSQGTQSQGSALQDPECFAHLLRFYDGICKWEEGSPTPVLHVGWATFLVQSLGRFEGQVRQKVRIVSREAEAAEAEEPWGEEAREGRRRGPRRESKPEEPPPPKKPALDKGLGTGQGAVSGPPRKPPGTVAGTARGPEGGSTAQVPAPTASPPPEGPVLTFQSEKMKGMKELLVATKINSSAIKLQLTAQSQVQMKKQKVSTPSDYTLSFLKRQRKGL
Outline: (§2)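 Diluted to 1 mg/mL, then run on reverse-phase C4 LC with a 5–100% MeCN/0.2% formic acid gradient and Q-TOF MS. Intact masses obtained by maximum-entropy deconvolution.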

HL-60 = assay: Growth inhibition of human HL60 cells after 7 days by WST-8 assay; format: functional, cell-based; conditions: HL-60, 168 h; outline: as §1
Menin (Homo sapiens) [3] = target: T1, Menin (Homo sapiens); assay: Covalent binding affinity to human menin assessed as protein-compound complex formation at protein to compound ratio of 1:1.2 after 1 hr by LC-MS analysis relative to control; outline: as §2
[4] = Toxicity in SCID mouse assessed as drug tolerability at 10 mg/kg, iv administered every other day for 1 week; format: organism-based; conditions: in vivo, 168 h
[5] = Toxicity in SCID mouse assessed as reduction in body weight at 25 mg/kg, iv administered every other day for 1 week relative to control; format: organism-based; parameters: scale not given: the % may be the effect or the level left; conditions: in vivo, 168 h
Mus musculus [6] = assay: Downregulation of Hoxa9 expression in tumors of CB-17 SCID mouse xenografted with human MV4-11 cells at 10 mg/kg, iv administered as single dose and measured after 24 hrs by RT-qPCR analysis; format: functional, organism-based
Outline: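 MV4;11 subcutaneous xenografts in female C.B-17 SCID mice; single IV dose of 10 mg/kg or vehicle. Tumors collected 24 h post-dose, 3 mice per group, snap-frozen and powdered. Total RNA converted to cDNA; HOXA9, MEIS1 and GAPDH measured by TaqMan real-time PCR; relative expression by comparative Ct.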

Mus musculus [7] = assay: Downregulation of MEIS1 expression in tumors of CB-17 SCID mouse xenografted with human MV4-11 cells at 10 mg/kg, iv administered as single dose and measured after 24 hrs by RT-qPCR analysis relative to control; format: functional
Outline: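 Female C.B-17 SCID mice bearing subcutaneous MV4;11 flank xenografts were given a single IV dose (vehicle control). Tumors were harvested at 24 h, 3 mice per time point, snap-frozen in liquid N2 and ground. Total RNA was reverse-transcribed, and HOXA9, MEIS1 and GAPDH were measured by TaqMan real-time PCR. Relative expression was calculated by the comparative Ct method.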

Menin [8] = target: T2, Menin (Homo sapiens, UniProt O00255); assay: Inhibition of fluorescent labeled tracer binding to Menin (unknown origin) after 1 hr by fluorescence polarization competitive binding assay
T2 sequence (O00255 whole entry): T1 sequence (whole entry)
Outline: (§3)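 Competitive FP assay: 4 nM menin and 2 nM fluorescein-labeled tracer (final concentrations) in PBS with 100 μg/mL bovine γ-globulin and 0.01% Triton X-100. Compounds added from DMSO at varying concentrations and incubated 1 h at room temperature. IC50 obtained by nonlinear sigmoidal fitting of the FP decrease against total compound concentration.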

Menin [9] = target: T2, Menin; assay: Inhibition of menin (unknown origin) by fluorescence polarization assay; outline: as §3
MV4-11 [10] = assay: Antitumor activity against human MV4-11 cells xenografted in CB-17 SCID mouse assessed as tumor growth inhibition at 25 mg/kg, iv administered every other day for 1 week (11 doses) and measured on day 35 post treatment relative to control; format: functional; conditions: MV4-11, iv, read-out: TGI
MV4-11 [11] = assay: Antitumor activity against human MV4-11 cells xenografted in CB-17 SCID mouse assessed as tumor volume at 25 mg/kg, iv administered every other day for 1 week (11 doses) and measured on day 35 post treatment (reference value: 92 mm3); format: functional
[12] = Toxicity in SCID mouse assessed as drug tolerability at 25 mg/kg, iv administered every other day for 1 week; format: organism-based; conditions: in vivo, 168 h
Mus musculus [13] = assay: In vivo inhibition of Menin-MLL protein-protein interaction in CB-17 SCID mouse xenografted with human MV4-11 cells assessed as reduction in MEIS1 expression in tumor at 25 mg/kg, iv measured after 6 to 24 hrs by RT-qPCR analysis; format: functional, organism-based
Outline: (§4)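 MV4;11 flank xenografts in female C.B-17 SCID mice given a single 25 mg/kg IV dose or vehicle. Tumors harvested at 6, 24 and 48 h, 3 mice per time point, and frozen in liquid N2. RNA extracted; HOXA9 and MEIS1, with GAPDH, quantified by TaqMan qRT-PCR using the comparative Ct method.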

[14] = Toxicity in CB-17 SCID mouse xenografted with human MV4-11 cells assessed as effect on clinical signs at 10 to 25 mg/kg, iv administered every other day for 1 week (11 doses); format: organism-based; conditions: in vivo, 168 h
Outline: (§5)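 Female C.B-17 SCID mice inoculated s.c. in the flank with 5 × 10^6 MV4;11 cells in 0.1 mL 1:1 PBS/Matrigel (final Matrigel 5 mg/mL). Dosed IV every other day, 3 times per week, 11 doses in total; vehicle-only control group. Tumor volume by calipers as (A × B²)/2, and body weight, measured 2–3 times weekly during treatment and at least weekly afterward. Toxicity signs monitored.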

[15] = Toxicity in CB-17 SCID mouse xenografted with human MV4-11 cells assessed as effect on body weight at 10 to 25 mg/kg, iv administered every other day for 1 week (11 doses); format: organism-based; conditions: in vivo, 168 h; outline: as §5
MV4-11 [16] = assay: Antitumor activity against human MV4-11 cells xenografted in CB-17 SCID mouse assessed as effect on tumor growth at 10 mg/kg, iv administered every other day for 1 week (11 doses); format: functional, organism-based; outline: as §5
Mus musculus [17] = assay: In vivo inhibition of Menin-MLL protein-protein interaction in CB-17 SCID mouse xenografted with human MV4-11 cells assessed as reduction in HOXA9 expression in tumor at 25 mg/kg, iv measured after 6 to 24 hrs by RT-qPCR analysis; format: functional, organism-based; outline: as §4

| SMILES | IC50 (MV4-11 [1]) | IC50 (MOLM-13) | Activity (Menin (Homo sapiens) [2]) | IC50 (HL-60) | Activity (Menin (Homo sapiens) [3]) | further results |
| --- | --- | --- | --- | --- | --- | --- |
| COC(=O)N[C@H]1CCC[C@@H]1[C@](CN1CCC1)(c1cccc(F)c1)C1CCN(CC2CN(c3ccc(S(=O)(=O)C4CN(C(=O)/C=C/CN5CC(F)C5)C4)cc3)C2)CC1 | 1 nM | 3 nM | 75% | 2000 nM | 20% |  |
| COC(=O)N[C@H]1CCC[C@@H]1[C@](CN1CCC1)(c1cccc(F)c1)C1CCN(CC2CN(c3ccc(S(=O)(=O)C4CN(C(=O)/C=C/CN5CCCC5)C4)cc3)C2)CC1 |  | 9 nM | 100% | 2100 nM | 100% | Activity [4]: Non-Toxic; Activity [5]: > 10%; Activity (Mus musculus [6]): Active; fold change (FC) (Mus musculus [7]): >2 |
| COC(=O)N[C@H]1CCC[C@@H]1[C@](CN1CCC1)(c1cccc(F)c1)C1CCN(CC2CN(c3ccc(S(=O)(=O)C4CN(C(=O)/C=C/CN5CCC(F)(F)CC5)C4)cc3)C2)CC1 | 4 nM | 20 nM | 0% | 3200 nM | 0% |  |
| COC(=O)N[C@H]1CCC[C@@H]1[C@](CN1CCC1)(c1cccc(F)c1)C1CCN(CC2CN(c3ccc(S(=O)(=O)C4CN(C(=O)/C=C/CN5CCC5)C4)cc3)C2)CC1 |  | 3 nM | 100% | 2100 nM | 75% |  |
| COC(=O)N[C@H]1CCC[C@@H]1[C@](CN(C)C)(c1cccc(F)c1)C1CCN(CC2CN(c3ccc(S(=O)(=O)C4CN(C(=O)/C=C/CN(C)C)C4)cc3)C2)CC1 | 1.1 nM | 2 nM |  | 700 nM |  |  |
| COC(=O)N[C@H]1CCC[C@@H]1[C@](Cn1ccnn1)(c1cccc(F)c1)C1CCN(CC2CN(c3ccc(S(=O)(=O)C4CN(C(=O)/C=C/CN(C)C)C4)cc3)C2)CC1 |  | 14 nM |  | 4800 nM |  |  |
| COC(=O)N[C@H]1CCC[C@@H]1[C@](CN1CCCCC1)(c1cccc(F)c1)C1CCN(CC2CN(c3ccc(S(=O)(=O)C4CN(C(=O)/C=C/CN(C)C)C4)cc3)C2)CC1 | 40 nM | 157 nM |  | 600 nM |  |  |
| CCc1nccn1C[C@@](c1cccc(F)c1)(C1CCN(CC2CN(c3ccc(S(=O)(=O)C4CN(C(=O)/C=C/CN(C)C)C4)cc3)C2)CC1)[C@H]1CCC[C@@H]1NC(=O)OC | 2 nM | 11 nM | 100% | > 10000 nM | 100% | IC50 (Menin [8]): 1.7 nM |
| COC(=O)N[C@H]1CCC[C@@H]1[C@](C#N)(c1cccc(F)c1)C1CCN(CC2CN(c3ccc(S(=O)(=O)C4CN(C(=O)/C=C/CN(C)C)C4)cc3)C2)CC1 | 4 nM | 19 nM | 100% | 1500 nM | 95% | IC50 (Menin [9]): 3.3 nM |
| COC(=O)N[C@H]1CCC[C@@H]1[C@](CN1CCC1)(c1cccc(F)c1)C1CCN(CC2CN(c3ccc(S(=O)(=O)C4CN(C(=O)/C=C/CN(C)C)C4)cc3)C2)CC1 |  | 8 nM | 100% | 3000 nM | 75% | Activity [4]: Non-Toxic; Activity [5]: > 10%; Activity (Mus musculus [6]): Active; fold change (FC) (Mus musculus [7]): >2 |
| COC(=O)N[C@H]1CCC[C@@H]1[C@](CN1CCC1)(c1cccc(F)c1)C1CCN(CC2CN(c3ccc(S(=O)(=O)C4CN(C(=O)/C=C/CN5CC(F)(F)C5)C4)cc3)C2)CC1 | 4 nM | 15 nM | 0% | 2800 nM | 0% |  |
| COC(=O)N[C@H]1CCC[C@@H]1[C@](CN1CCC1)(c1cccc(F)c1)C1CCN(CC2CN(c3ccc(S(=O)(=O)C4CN(C(=O)/C=C/CN5CCCCC5)C4)cc3)C2)CC1 | 1 nM | 4 nM | 100% | 2800 nM | 75% | inhibition in vivo at 25 mg/kg (MV4-11 [10]): 97%; Activity (MV4-11 [11]): 59 mm3; Activity [4]: Non-Toxic; Activity [12]: Non-Toxic; inhibition (Mus musculus [13]): Active; IC50 (Menin [8]): 2.6 nM; Activity (Mus musculus [6]): Active; Activity [14]: Non-Toxic; fold change (FC) (Mus musculus [7]): >2; Activity [15]: Non-Toxic; Activity (MV4-11 [16]): inactive; inhibition (Mus musculus [17]): Active |
| C=CC(=O)N1CC(S(=O)(=O)c2ccc(N3CC(CN4CCC([C@@](CN5CCC5)(c5cccc(F)c5)[C@H]5CCC[C@@H]5NC(=O)OC)CC4)C3)cc2)C1 | 23 nM | 374 nM | 75% | 2600 nM | 50% |  |
| COC(=O)N[C@H]1CCC[C@@H]1[C@](CN1CCCC1)(c1cccc(F)c1)C1CCN(CC2CN(c3ccc(S(=O)(=O)C4CN(C(=O)/C=C/CN(C)C)C4)cc3)C2)CC1 | 5 nM | 15 nM |  | 1400 nM |  |  |
| COC(=O)N[C@H]1CCC[C@@H]1[C@](CN1CCC1)(c1cccc(F)c1)C1CCN(CC2CN(c3ccc(S(=O)(=O)C4CN(C(=O)/C=C/CN5CCC(F)CC5)C4)cc3)C2)CC1 | 3 nM | 21 nM | 100% | 3600 nM | 20% |  |
